Assay results published in ChEMBL document CHEMBL4732057, “Design, synthesis and biological evaluation of second-generation benzoylpiperidine derivatives as reversible monoacylglycerol lipase (MAGL) inhibitors” (Eur J Med Chem, 2021).

Experiments:
Monoglyceride lipase = target: T1, Monoglyceride lipase (Homo sapiens, UniProt Q99685); assay: Inhibition of human recombinant MAGL using 4-nitrophenylacetate as substrate incubated for 30 mins by microplate reader assay
T1 sequence (Q99685 whole entry): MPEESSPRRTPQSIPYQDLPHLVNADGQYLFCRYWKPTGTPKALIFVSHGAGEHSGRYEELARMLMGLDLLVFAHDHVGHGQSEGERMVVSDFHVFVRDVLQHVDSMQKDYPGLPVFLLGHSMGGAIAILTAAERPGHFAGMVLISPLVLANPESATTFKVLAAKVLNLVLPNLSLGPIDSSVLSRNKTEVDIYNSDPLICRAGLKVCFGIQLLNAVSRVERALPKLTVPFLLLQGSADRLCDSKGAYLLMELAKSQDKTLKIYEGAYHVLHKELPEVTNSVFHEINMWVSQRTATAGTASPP
Procedure, shortened: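 Human recombinant MAGL, 11 ng/well, in 10 mM Tris pH 7.2 with 1 mM EDTA and 0.1 mg/mL BSA, at room temperature. 4-NPA 133.3 µM stock added; enzyme added last. Absorbance at 405 nm after 30 min, minus a no-enzyme blank for each concentration. Sigmoidal fit; duplicates of three independent experiments.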

Caov-3 cell line = assay: Antiproliferative activity against human CAOV3 cells as reduction in cell growth measured after 96 hrs by Celltiter-glo luminescent assay; type: functional, cell-based; details: Caov-3, 96 h
Procedure, shortened: (§1)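 Cell lines kept at 37 °C, 5% CO2; 5 × 10^2 cells per well, compound added the day after seeding at 200 to 0.02 µM. Viability read after 96 h by CellTiter-Glo luminescence. IC50 from logistic dose-response curves, in triplicate; error bars are SD.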

SK-OV-3 = assay: Antiproliferative activity against human SKOV3 cells as reduction in cell growth measured after 96 hrs by Celltiter-glo luminescent assay; type: functional, cell-based; details: SK-OV-3, 96 h; procedure, shortened: as §1
[1] = Cytotoxicity against cancer-derived human organoids in HGSOC patient assessed as reduction in cell viability up to 100 uM measured after 96 hrs by Celltiter-glo luminescent assay; type: functional, Neoplasm; details: dose microM <=100
Procedure, shortened: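 Organoids from three HGSOC patients. Tissue digested with 2 mg/mL collagenase for 30 min, embedded in BME matrix and cultured. Treated at 100 µM, with carboplatin as positive control. Viability read by CellTiter-Glo luminescence.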

MDA-MB-231 = assay: Antiproliferative activity against human MDA-MB-231 cells as reduction in cell growth measured after 96 hrs by Celltiter-glo luminescent assay; type: functional, cell-based; details: MDA-MB-231, 96 h; procedure, shortened: as §1
OVCAR-3 = assay: Antiproliferative activity against human OVCAR3 cells as reduction in cell growth measured after 96 hrs by Celltiter-glo luminescent assay; type: functional, cell-based; details: OVCAR-3, 96 h; procedure, shortened: as §1
HCT-116 = assay: Antiproliferative activity against human HCT116 cells as reduction in cell growth measured after 96 hrs by Celltiter-glo luminescent assay; type: functional, cell-based; details: HCT-116, 96 h; procedure, shortened: as §1
[2] = Antiproliferative activity against human PDAC-3 cells assessed as inhibition of cell growth incubated for 72 hrs by SRB assay; type: functional, cell-based; details: PDAC-3, 72 h
Procedure, shortened: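 Primary patient-derived PDAC-3 cells, cultured under 20 passages in RPMI-1640 with 10% NBCS. Compounds dissolved in DMSO and tested at 8 concentrations, 156.25 to 20 000 nM. Growth read by sulforhodamine-B assay.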

| SMILES | IC50 (Monoglyceride lipase) [nM] | other results |
| --- | --- | --- |
| O=C(c1ccc(C2CC2)cc1)C1CCN(C(=O)c2cccc(O)c2)CC1 | 368 | – |
| O=C(c1ccc(Oc2ccccc2)cc1)C1CCN(C(=O)c2cccc(O)c2)CC1 | 278 | – |
| CC(C)c1ccc(C(=O)C2CCN(C(=O)c3cc(O)ccn3)CC2)cc1 | > 10000 | – |
| COc1nn(-c2ccc(NC(=O)OCc3ccccc3)c(C)c2)c(=O)o1 | 130 | IC50 (Caov-3 cell line): 95000 nM; IC50 (SK-OV-3): 33000 nM; inhibition (INH) [1]: 50%; IC50 (MDA-MB-231): 83000 nM; IC50 (OVCAR-3): 53000 nM; IC50 (HCT-116): 38000 nM |
| O=C(c1ccc(-c2cn(-c3ccccc3)nn2)cc1)C1CCN(C(=O)c2cccc(O)c2)CC1 | 1000 | – |
| O=C(c1ccc(-c2cn(Cc3ccccc3)nn2)cc1)C1CCN(C(=O)c2cccc(O)c2)CC1 | 4400 | – |
| CC(C)c1ccc(C(=O)C2CCN(C(=O)c3cccc(O)n3)CC2)cc1 | > 10000 | – |
| O=C(c1ccc(Nc2ccccc2)cc1)C1CCN(C(=O)c2cccc(O)c2)CC1 | 758 | – |
| O=C(c1ccc(Cc2ccccc2)cc1)C1CCN(C(=O)c2cccc(O)c2)CC1 | 78 | – |
| CC(C)c1ccc(C(=O)C2CCN(C(=O)c3cc(O)ccc3[N+](=O)[O-])CC2)cc1 | 4500 | – |
| CC(C)c1ccc(C(=O)C2CCN(C(=O)c3ccnc(O)c3)CC2)cc1 | > 10000 | – |
| Nc1ccn([C@@H]2O[C@H](CO)[C@@H](O)C2(F)F)c(=O)n1 [GEMCITABINE] | – | IC50 [2]: 5.54 nM |
| CC(C)c1ccc(C(=O)C2CCN(C(=O)c3cncc(O)c3)CC2)cc1 | 2000 | – |
| CC(C)c1ccc(C(=O)C2CCN(C(=O)c3cc(O)c(F)cc3F)CC2)cc1 | 31 | – |
| O=C(c1ccc(Sc2ccccc2)cc1)C1CCN(C(=O)c2cccc(O)c2)CC1 | 74 | – |
| CC(C)c1ccc(C(=O)C2CCN(C(=O)c3cc(O)ccc3N)CC2)cc1 | > 10000 | – |

Now from value to compound, other results behind:

| IC50 (Monoglyceride lipase) [nM] | SMILES | other results |
| --- | --- | --- |
| 81 | CC(C)c1ccc(C(=O)C2CCN(C(=O)c3cc(O)ccc3F)CC2)cc1 | – |
| 8200 | CC(C)c1ccc(C(=O)C2CCN(C(=O)c3cc(O)ccc3C(F)(F)F)CC2)cc1 | – |
| 129 | O=C(c1ccc(C2CCCCC2)cc1)C1CCN(C(=O)c2cccc(O)c2)CC1 | – |
| 2300 | Cc1ccc(O)cc1C(=O)N1CCC(C(=O)c2ccc(C(C)C)cc2)CC1 | – |
| 3400 | O=C(c1ccc(S(=O)(=O)c2ccccc2)cc1)C1CCN(C(=O)c2cccc(O)c2)CC1 | – |
| 3300 | O=C(c1ccc(-c2cn(CCCc3ccccc3)nn2)cc1)C1CCN(C(=O)c2cccc(O)c2)CC1 | – |
| 4300 | O=C(c1ccc([S+]([O-])c2ccccc2)cc1)C1CCN(C(=O)c2cccc(O)c2)CC1 (stereo not given) | – |
| 142 | CC(C)c1ccc(C(=O)C2CCN(C(=O)c3cccc(O)c3)CC2)cc1 | – |
